Assay results published in ChEMBL document CHEMBL1828552, “Synthesis and studies of novel 2-(4-cyano-3-trifluoromethylphenyl amino)-4-(quinoline-4-yloxy)-6-(piperazinyl/piperidinyl)-s-triazines as potential antimicrobial, antimycobacterial and anticancer agents” (2011).
In brackets after ≈: the same amount, converted by molar mass.

The compounds below were run on DU-145 (assay: Cytotoxicity against […] human DU145 cells after 48 hrs by SRB assay). Settings: DU-145, 48 h.
Type: functional
How it was run: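 SRB assay in DU-145 cells grown in RPMI 1640 with 10% FBS and 2 mM L-glutamine. Cells were plated and held 24 h before addition of four 10-fold concentrations. After 48 h, cells were TCA-fixed, stained with 0.4% SRB and read at 540 nm. GI50, TGI and LC50 were derived against time-zero and control wells; each value is the mean of three experiments.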

What does the source list for `COc1ccc(N2CCN(c3nc(Nc4ccc(C#N)c(C(F)(F)F)c4)nc(Oc4ccnc5ccccc45)n3)CC2)cc1`?
GI50: > 100 µM; LC50 (concentration giving 50% net cell kill relative to time zero): > 100 µM; TGI: > 100 µM

What follows are compounds tested on Pseudomonas aeruginosa (assay: Antibacterial activity against 10^5 CFU/mL Pseudomonas aeruginosa MTCC 741 after 24 hrs by disc diffusion technique). Settings: not given.
Type: functional
How it was run: (§1)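 Disc diffusion on Mueller–Hinton agar poured 5 mm deep. The surface was swabbed with a 10⁵ CFU/mL […] suspension. Filter-paper discs 6.25 mm in diameter were soaked in compound in DMSO and placed on the agar. Plates were incubated 24 h at 37 ± 1 °C, and the inhibition zone was measured in mm. A DMSO disc served as blank.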

For `COc1ccc(N2CCN(c3nc(Nc4ccc(C#N)c(C(F)(F)F)c4)nc(Oc4ccnc5ccccc45)n3)CC2)cc1`, which “inhibition zone (IZ)” value is on record?
Its value is 26 mm.

Each compound was assayed on Klebsiella pneumoniae (assay: Antibacterial activity against 10^5 CFU/mL Klebsiella pneumoniae MTCC 109 after 24 hrs by disc diffusion technique). Settings: not given.
Type: functional
How it was run: as §1

With `COc1ccc(N2CCN(c3nc(Nc4ccc(C#N)c(C(F)(F)F)c4)nc(Oc4ccnc5ccccc45)n3)CC2)cc1` as the compound, how does the “inhibition zone (IZ)” value read?
The value was 23 mm.

The compounds below were run on Salmonella typhi (assay: Antibacterial activity against 10^5 CFU/mL Salmonella typhi MTCC 733 after 24 hrs by disc diffusion technique). Settings: not given.
Type: functional, Salmonella enterica subsp. enterica serovar Typhi
How it was run: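 Disc diffusion. Mueller-Hinton agar autoclaved 120 °C 30 min, poured 5 mm deep. Surface swabbed with 10⁵ CFU/mL suspension […]. 6.25 mm filter-paper discs soaked in compound in DMSO; DMSO-only disc as blank. Incubated 37 ± 1 °C, 24 h for bacteria or 48 h for fungi. Ciprofloxacin and ketoconazole discs as reference drugs. Inhibition zone measured in mm.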

Which “inhibition zone (IZ)” value does the source give for `COc1ccc(N2CCN(c3nc(Nc4ccc(C#N)c(C(F)(F)F)c4)nc(Oc4ccnc5ccccc45)n3)CC2)cc1` here?
Its value is 24 mm.

The compounds below were run on Staphylococcus aureus (assay: Antibacterial activity against 10^5 CFU/mL Staphylococcus aureus MTCC 96 after 24 hrs by disc diffusion technique). Settings: not given.
Type: functional
How it was run: as §1

How did the “inhibition zone (IZ)” value turn out when `COc1ccc(N2CCN(c3nc(Nc4ccc(C#N)c(C(F)(F)F)c4)nc(Oc4ccnc5ccccc45)n3)CC2)cc1` was run?
Its value is 24 mm.

What follows are compounds tested on Candida albicans (assay: Antifungal activity against 10^5 CFU/mL Candida albicans MTCC 183 after 48 hrs by disc diffusion technique). Settings: not given.
Type: functional

Which “inhibition zone (IZ)” value does the source give for `COc1ccc(N2CCN(c3nc(Nc4ccc(C#N)c(C(F)(F)F)c4)nc(Oc4ccnc5ccccc45)n3)CC2)cc1` here?
Its value is 24 mm.

The compounds below were run on Escherichia coli (assay: Antibacterial activity against 10^5 CFU/mL Escherichia coli MTCC 739 after 24 hrs by agar streak dilution method). Settings: MTCC 739, 24 h.
Type: functional
How it was run: (§2)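 Agar streak dilution. Stock 100 µg/mL in DMSO; graded amounts were mixed into molten nutrient agar and poured at 4–5 mm depth. Plates carried serial dilutions over […]. About 10⁵ CFU/mL of each bacterium was applied, and plates were incubated at 37 ± 1 °C for 24 h. MIC was read from the dilution series.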

For `COc1ccc(N2CCN(c3nc(Nc4ccc(C#N)c(C(F)(F)F)c4)nc(Oc4ccnc5ccccc45)n3)CC2)cc1`, which MIC is on record?
The MIC was 12.5 µg/mL (≈ 20.9 µM).

The compounds below were run on Bacillus cereus (assay: Antibacterial activity against 10^5 CFU/mL Bacillus cereus MTCC 619 after 24 hrs by disc diffusion technique). Settings: not given.
Type: functional
How it was run: as §1

How did the “inhibition zone (IZ)” value turn out when `COc1ccc(N2CCN(c3nc(Nc4ccc(C#N)c(C(F)(F)F)c4)nc(Oc4ccnc5ccccc45)n3)CC2)cc1` was run?
Its value is 28 mm.

Each compound was assayed on Candida albicans (assay: Antifungal activity against 10^5 CFU/mL Candida albicans MTCC 183 after 48 hrs by agar streak dilution method). Settings: MTCC 183, 48 h.
Type: functional
How it was run: (§3)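 Agar streak dilution for fungi. Stock 100 µg/mL in DMSO; graded amounts were mixed into molten Sabouraud dextrose agar and poured at 4–5 mm depth. Serial dilutions ran over […]. About 10⁵ CFU/mL inoculum was applied, with incubation at 37 ± 1 °C for 48 h. MIC was read from the dilution series.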

With `COc1ccc(N2CCN(c3nc(Nc4ccc(C#N)c(C(F)(F)F)c4)nc(Oc4ccnc5ccccc45)n3)CC2)cc1` as the compound, how does the MIC read?
The MIC was 50 µg/mL (≈ 83.5 µM).

The compounds below were run on Escherichia coli (assay: Antibacterial activity against 10^5 CFU/mL Escherichia coli MTCC 739 after 24 hrs by disc diffusion technique). Settings: not given.
Type: functional
How it was run: as §1

Which “inhibition zone (IZ)” value does the source give for `COc1ccc(N2CCN(c3nc(Nc4ccc(C#N)c(C(F)(F)F)c4)nc(Oc4ccnc5ccccc45)n3)CC2)cc1` here?
Its value is 25 mm.

Each compound was assayed on Bacillus cereus (assay: Antibacterial activity against 10^5 CFU/mL Bacillus cereus MTCC 619 after 24 hrs by agar streak dilution method). Settings: MTCC 619, 24 h.
Type: functional
How it was run: as §2

Which MIC does the source give for `COc1ccc(N2CCN(c3nc(Nc4ccc(C#N)c(C(F)(F)F)c4)nc(Oc4ccnc5ccccc45)n3)CC2)cc1` here?
Its MIC is 6.25 µg/mL (≈ 10.4 µM).

These compounds were tested on Shigella flexneri (assay: Antibacterial activity against 10^5 CFU/mL Shigella flexneri MTCC 1457 after 24 hrs by disc diffusion technique). Settings: not given.
Type: functional
How it was run: as §1

`COc1ccc(N2CCN(c3nc(Nc4ccc(C#N)c(C(F)(F)F)c4)nc(Oc4ccnc5ccccc45)n3)CC2)cc1` was tested. Which “inhibition zone (IZ)” value did it give?
Its value is 23 mm.

What follows are compounds tested on Pseudomonas aeruginosa (assay: Antibacterial activity against 10^5 CFU/mL Pseudomonas aeruginosa MTCC 741 after 24 hrs by agar streak dilution method). Settings: MTCC 741, 24 h.
Type: functional
How it was run: as §2

With `COc1ccc(N2CCN(c3nc(Nc4ccc(C#N)c(C(F)(F)F)c4)nc(Oc4ccnc5ccccc45)n3)CC2)cc1` as the compound, how does the MIC read?
Its MIC is 6.25 µg/mL (≈ 10.4 µM).

What follows are compounds tested on Proteus vulgaris (assay: Antibacterial activity against 10^5 CFU/mL Proteus vulgaris MTCC 1771 after 24 hrs by agar streak dilution method). Settings: MTCC 1771, 24 h.
Type: functional
How it was run: as §2

For `COc1ccc(N2CCN(c3nc(Nc4ccc(C#N)c(C(F)(F)F)c4)nc(Oc4ccnc5ccccc45)n3)CC2)cc1`, which MIC is on record?
Its MIC is 12.5 µg/mL (≈ 20.9 µM).

These compounds were tested on Aspergillus niger (assay: Antifungal activity against 10^5 CFU/mL Aspergillus niger MTCC 282 after 48 hrs by disc diffusion technique). Settings: not given.
Type: functional

How did the “inhibition zone (IZ)” value turn out when `COc1ccc(N2CCN(c3nc(Nc4ccc(C#N)c(C(F)(F)F)c4)nc(Oc4ccnc5ccccc45)n3)CC2)cc1` was run?
The value was 25 mm.

What follows are compounds tested on Aspergillus fumigatus (assay: Antifungal activity against 10^5 CFU/mL Aspergillus fumigatus MTCC 343 after 48 hrs by disc diffusion technique). Settings: not given.
Type: functional

How did the “inhibition zone (IZ)” value turn out when `COc1ccc(N2CCN(c3nc(Nc4ccc(C#N)c(C(F)(F)F)c4)nc(Oc4ccnc5ccccc45)n3)CC2)cc1` was run?
The value was 27 mm.

What follows are compounds tested on Aspergillus clavatus (assay: Antifungal activity against 10^5 CFU/mL Aspergillus clavatus MTCC 1323 after 48 hrs by agar streak dilution method). Settings: MTCC 1323, 48 h.
Type: functional
How it was run: as §3

Which MIC does the source give for `COc1ccc(N2CCN(c3nc(Nc4ccc(C#N)c(C(F)(F)F)c4)nc(Oc4ccnc5ccccc45)n3)CC2)cc1` here?
The MIC was 12.5 µg/mL (≈ 20.9 µM).

The compounds below were run on Proteus vulgaris (assay: Antibacterial activity against 10^5 CFU/mL Proteus vulgaris MTCC 1771 after 24 hrs by disc diffusion technique). Settings: not given.
Type: functional
How it was run: as §1

`COc1ccc(N2CCN(c3nc(Nc4ccc(C#N)c(C(F)(F)F)c4)nc(Oc4ccnc5ccccc45)n3)CC2)cc1` was tested. Which “inhibition zone (IZ)” value did it give?
The value was 24 mm.

These compounds were tested on Aspergillus clavatus (assay: Antifungal activity against 10^5 CFU/mL Aspergillus clavatus MTCC 1323 after 48 hrs by disc diffusion technique). Settings: not given.
Type: functional

Which “inhibition zone (IZ)” value does the source give for `COc1ccc(N2CCN(c3nc(Nc4ccc(C#N)c(C(F)(F)F)c4)nc(Oc4ccnc5ccccc45)n3)CC2)cc1` here?
Its value is 28 mm.

What follows are compounds tested on Shigella flexneri (assay: Antibacterial activity against 10^5 CFU/mL Shigella flexneri MTCC 1457 after 24 hrs by agar streak dilution method). Settings: MTCC 1457, 24 h.
Type: functional
How it was run: as §2

`COc1ccc(N2CCN(c3nc(Nc4ccc(C#N)c(C(F)(F)F)c4)nc(Oc4ccnc5ccccc45)n3)CC2)cc1` was tested. Which MIC did it give?
Its MIC is 12.5 µg/mL (≈ 20.9 µM).

These compounds were tested on Klebsiella pneumoniae (assay: Antibacterial activity against 10^5 CFU/mL Klebsiella pneumoniae MTCC 109 after 24 hrs by agar streak dilution method). Settings: MTCC 109, 24 h.
Type: functional
How it was run: as §2

With `COc1ccc(N2CCN(c3nc(Nc4ccc(C#N)c(C(F)(F)F)c4)nc(Oc4ccnc5ccccc45)n3)CC2)cc1` as the compound, how does the MIC read?
Its MIC is 25 µg/mL (≈ 41.8 µM).

These compounds were tested on Aspergillus niger (assay: Antifungal activity against 10^5 CFU/mL Aspergillus niger MTCC 282 after 48 hrs by agar streak dilution method). Settings: MTCC 282, 48 h.
Type: functional
How it was run: as §3

Which MIC does the source give for `COc1ccc(N2CCN(c3nc(Nc4ccc(C#N)c(C(F)(F)F)c4)nc(Oc4ccnc5ccccc45)n3)CC2)cc1` here?
The MIC was 25 µg/mL (≈ 41.8 µM).

Each compound was assayed on Staphylococcus aureus (assay: Antibacterial activity against 10^5 CFU/mL Staphylococcus aureus MTCC 96 after 24 hrs by agar streak dilution method). Settings: MTCC 96, 24 h.
Type: functional
How it was run: as §2

`COc1ccc(N2CCN(c3nc(Nc4ccc(C#N)c(C(F)(F)F)c4)nc(Oc4ccnc5ccccc45)n3)CC2)cc1` was tested. Which MIC did it give?
The MIC was 25 µg/mL (≈ 41.8 µM).

The compounds below were run on Aspergillus fumigatus (assay: Antifungal activity against 10^5 CFU/mL Aspergillus fumigatus MTCC 343 after 48 hrs by agar streak dilution method). Settings: MTCC 343, 48 h.
Type: functional
How it was run: as §3

With `COc1ccc(N2CCN(c3nc(Nc4ccc(C#N)c(C(F)(F)F)c4)nc(Oc4ccnc5ccccc45)n3)CC2)cc1` as the compound, how does the MIC read?
Its MIC is 25 µg/mL (≈ 41.8 µM).

The compounds below were run on Salmonella typhi (assay: Antibacterial activity against 10^5 CFU/mL Salmonella typhi MTCC 733 after 24 hrs by agar streak dilution method). Settings: Salmonella enterica, MTCC 733, 24 h.
Type: functional, Salmonella enterica subsp. enterica serovar Typhi

Which MIC does the source give for `COc1ccc(N2CCN(c3nc(Nc4ccc(C#N)c(C(F)(F)F)c4)nc(Oc4ccnc5ccccc45)n3)CC2)cc1` here?
Its MIC is 25 µg/mL (≈ 41.8 µM).
